Active and inactive are the calls of the source. No cut-off for these calls is given here.
Key:
Monoglyceride lipase [1] = molecular target: T1, Monoglyceride lipase (Rattus norvegicus, UniProt Q8R431); test: Inhibition of MAGL in rat brain membranes preincubated for 20 mins followed by fluorophosphonate-rhodamine addition measured after 30 mins by competitive affinity based proteomic profiling assay; type: cell membranes, Membrane
T1 sequence (Q8R431 whole entry): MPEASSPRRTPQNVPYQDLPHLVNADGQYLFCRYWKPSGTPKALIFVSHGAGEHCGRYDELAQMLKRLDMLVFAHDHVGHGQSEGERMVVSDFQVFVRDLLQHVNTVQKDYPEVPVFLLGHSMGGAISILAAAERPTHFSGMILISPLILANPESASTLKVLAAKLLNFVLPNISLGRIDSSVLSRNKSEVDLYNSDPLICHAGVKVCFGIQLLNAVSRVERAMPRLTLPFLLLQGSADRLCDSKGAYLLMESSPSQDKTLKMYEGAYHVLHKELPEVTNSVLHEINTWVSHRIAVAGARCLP
Procedure, shortened: (§1)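 Rat brain membranes (1 mg/mL) preincubated with 1–1000 nM inhibitor or DMSO for 20 min at 37 °C. FP-rhodamine then added and incubated a further 30 min at 37 °C. Samples run on SDS-PAGE and serine hydrolase bands quantified by in-gel fluorescence.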

Heart [2] = test: Cardiotoxicity in Langendorff-perfused Sprague-Dawley rat heart assessed as heart rate at 0.01 uM by ECG analysis (reference value: 252.78 +/- 9.28 bpm); type: toxicity, tissue-based
Heart [3] = test: Cardiotoxicity in Langendorff-perfused Sprague-Dawley rat heart assessed as heart rate at 1 uM by ECG analysis (reference value: 252.78 +/- 9.28 bpm); type: toxicity, tissue-based
Cannabinoid receptor 1 = Cannabinoid receptor 1 (Homo sapiens, UniProt P21554); test: Displacement of [3H]-CP-55940 from human recombinant CB1 receptor expressed in HEK293 cells after 90 mins; type: cell-based
Cannabinoid receptor 1, sequence (P21554 whole entry): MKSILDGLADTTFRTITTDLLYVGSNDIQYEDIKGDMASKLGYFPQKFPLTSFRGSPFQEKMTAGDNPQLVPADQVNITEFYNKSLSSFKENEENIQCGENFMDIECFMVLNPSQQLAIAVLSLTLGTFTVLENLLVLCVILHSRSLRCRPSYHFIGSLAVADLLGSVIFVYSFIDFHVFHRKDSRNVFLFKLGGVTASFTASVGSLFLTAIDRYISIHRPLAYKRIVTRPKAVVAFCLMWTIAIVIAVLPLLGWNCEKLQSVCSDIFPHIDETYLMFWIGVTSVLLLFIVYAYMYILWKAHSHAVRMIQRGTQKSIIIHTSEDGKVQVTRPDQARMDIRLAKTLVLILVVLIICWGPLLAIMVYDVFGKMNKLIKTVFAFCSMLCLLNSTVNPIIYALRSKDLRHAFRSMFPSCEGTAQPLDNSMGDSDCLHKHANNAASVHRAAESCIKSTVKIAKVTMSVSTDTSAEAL
Procedure, shortened: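 Membranes from HEK-293 cells stably expressing human CB1 (Bmax 2.9 pmol/mg) or CB2 (Bmax 6.0 pmol/mg) incubated 90 min at 30 °C with [3H]-CP-55,940: 0.4 nM for CB1, 0.53 nM for CB2. Non-specific binding defined with 10 µM WIN 55212-2.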

Salmonella typhimurium [4] = test: Mutagenicity in Salmonella typhimurium TA98 assessed as increase in number of colonies at 1 uM by Ames test; type: toxicity, organism-based; settings: salmonella enterica subsp. enterica serovar typhimurium
Salmonella typhimurium [5] = test: Mutagenicity in Salmonella typhimurium TA100 assessed as increase in number of colonies at 1 uM by Ames test; type: toxicity, organism-based; settings: salmonella enterica subsp. enterica serovar typhimurium
Monoglyceride lipase [6] = molecular target: T2, Monoglyceride lipase (Homo sapiens, UniProt Q99685); test: Inhibition of recombinant C-terminal His6-tagged human MAGL expressed in Escherichia coli using 2-arachidonoyl-[3H]-glycerol as substrate incubated for 20 mins by scintillation counting method
T2 sequence (Q99685 whole entry): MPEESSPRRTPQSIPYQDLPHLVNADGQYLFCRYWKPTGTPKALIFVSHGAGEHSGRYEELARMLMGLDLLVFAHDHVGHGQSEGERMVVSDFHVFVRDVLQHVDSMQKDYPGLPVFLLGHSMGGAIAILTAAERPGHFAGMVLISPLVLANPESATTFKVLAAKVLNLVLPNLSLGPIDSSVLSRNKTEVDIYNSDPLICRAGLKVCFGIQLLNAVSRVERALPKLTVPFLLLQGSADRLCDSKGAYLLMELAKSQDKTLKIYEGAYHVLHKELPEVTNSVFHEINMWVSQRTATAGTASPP

Mus musculus [7] = test: Reduction of disease index score in myelin oligodendrocyte glycoprotein (35 to 55)-induced C57BL/6J mouse experimental autoimmune encephalomyelitis model of multiple sclerosis at 3 mg/kg, ip administered post CB2 antagonist/inverse agonist AM630 addition dosed on day 6 postimmunization up to 21 day postimmunization measured from day 12 postimmunization; type: functional, organism-based
Procedure, shortened: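 Female C57BL/6J mice immunized with MOG35-55 were randomly assigned to groups. They received 3 mg/kg i.p. daily from 6 days post-immunization up to 21±1 d.p.i. AM251 or AM630, 1 mg/kg i.p., was given 10 min before each dose for 14 days. Clinical score was recorded daily and as cumulative score, reported as mean ± SEM. Group sizes were 4–9 mice.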

[8] = molecular target: T3, Fatty-acid amide hydrolase 1 (Rattus norvegicus) (UniProt P97612); test: Inhibition of FAAH in rat brain membranes up to 500 nM preincubated for 20 mins followed by fluorophosphonate-rhodamine addition measured after 30 mins by competitive affinity based proteomic profiling assay; type: cell membranes; settings: Membrane; procedure, shortened: as §1
T3 sequence (whole entry): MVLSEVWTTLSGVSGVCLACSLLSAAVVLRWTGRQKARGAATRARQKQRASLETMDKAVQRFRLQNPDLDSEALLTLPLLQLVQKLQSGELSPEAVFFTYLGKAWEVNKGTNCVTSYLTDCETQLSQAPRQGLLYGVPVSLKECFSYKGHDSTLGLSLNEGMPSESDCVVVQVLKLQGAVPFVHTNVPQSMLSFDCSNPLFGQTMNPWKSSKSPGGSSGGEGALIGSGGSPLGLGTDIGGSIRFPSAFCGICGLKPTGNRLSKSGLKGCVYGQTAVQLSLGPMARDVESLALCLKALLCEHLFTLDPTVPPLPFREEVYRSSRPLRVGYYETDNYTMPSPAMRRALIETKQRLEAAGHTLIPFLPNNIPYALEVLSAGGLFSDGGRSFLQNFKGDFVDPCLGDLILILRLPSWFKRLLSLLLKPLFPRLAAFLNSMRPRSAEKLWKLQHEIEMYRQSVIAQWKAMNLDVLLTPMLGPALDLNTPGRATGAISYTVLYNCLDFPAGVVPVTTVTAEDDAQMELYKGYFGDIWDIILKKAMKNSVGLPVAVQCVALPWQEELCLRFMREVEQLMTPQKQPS

Mus musculus [9] = test: Inhibition of demyelination in experimental autoimmune encephalomyelitis C57BL/6J mouse spinal cord at 3 mg/kg, ip administered post CB1 antagonist/inverse agonist AM251 addition by luxol fast blue staining based microscopic analysis; type: functional, organism-based
Procedure, shortened: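 EAE induced in female C57BL/6J mice with MOG35-55, then 3 mg/kg i.p. daily. AM251 or AM630 (1 mg/kg), where used, given 10 min before each dose. Spinal cord white matter stained with Luxol Fast Blue and demyelinated areas assessed by microscopy.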

Question: How did the IC50 (Monoglyceride lipase [1]) turn out when `O=C1[C@H](c2ccc(F)cc2)[C@@H](c2ccc3c(c2)OCO3)N1C1CCN(C(=O)n2cncn2)CC1` (racemic) [listing 1 of 2 here] was run?
Answer: 10 nM

Question: And the Activity (Heart [2])?
Answer: 254.18 bpm

Question: And the Activity (Heart [3])?
Answer: 255.5 bpm

Question: And the IC50 (Cannabinoid receptor 1)?
Answer: > 10000 nM

Question: And the Activity (Salmonella typhimurium [4])?
Answer: Non-toxic

Question: What about the Activity (Salmonella typhimurium [5]) of the same compound?
Answer: Non-toxic

Question: And the IC50 (Monoglyceride lipase [6])?
Answer: 7.4 nM

Question: Which Activity (Mus musculus [7]) does the source give for `O=C1[C@H](c2ccc(F)cc2)[C@@H](c2ccc3c(c2)OCO3)N1C1CCN(C(=O)n2cncn2)CC1` (racemic) [listing 2 of 2 here] here?
Answer: inactive

Question: What about the inhibition [8] of the same compound?
Answer: inactive

Question: And the inhibition (Mus musculus [9])?
Answer: inactive

Reference: ChEMBL document CHEMBL3785023, “Development and Pharmacological Characterization of Selective Blockers of 2-Arachidonoyl Glycerol Degradation with Efficacy in Rodent Models of Multiple Sclerosis and Pain” (J Med Chem, 2016)
